Columns and labels:
[1] = AUC in Hartley guinea pig at 5 mg/kg, iv; assay type: ADME, organism-based, Cavia porcellus; set-up: dose 5 mg/kg, route intravenous; settings: plasma
Outline: (§1)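 A 1:1 deuterio/proto mixture, ~10 mg/kg total (5 mg/kg per isotopic form), was given orally in water or as an IV bolus via the jugular vein in saline. Animals were male Hartley guinea pigs (325–350 g) or male Sprague-Dawley rats (250–300 g). Carotid blood was sampled from 10 min to 6 h, and plasma was analysed by LC-MS/MS MRM. AUC and t1/2 were calculated between the first and last measured points.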

[2] = AUC in Sprague-Dawley rat at 5 mg/kg, iv; assay type: ADME, organism-based; set-up: dose 5 mg/kg, route intravenous; settings: plasma; outline: as §1
[3] = AUC in Hartley guinea pig at 5 mg/kg, po; assay type: ADME, organism-based, Cavia porcellus; set-up: dose 5 mg/kg, route oral; settings: plasma; outline: as §1
[4] = Cmax in Hartley guinea pig at 5 mg/kg, po; assay type: ADME, organism-based, Cavia porcellus; set-up: dose 5 mg/kg, route oral; settings: in vivo; outline: as §1
[5] = AUC in Sprague-Dawley rat at 5 mg/kg, po; assay type: ADME, organism-based; set-up: dose 5 mg/kg, route oral; settings: plasma; outline: as §1
[6] = Cmax in Sprague-Dawley rat at 5 mg/kg, po; assay type: ADME, organism-based; set-up: dose 5 mg/kg, route oral; settings: in vivo; outline: as §1
aldehyde oxidase = test: Activity of guinea pig cytosolic aldehyde oxidase; settings: cytosol (aldehyde oxidase)
[7] = AUC in Hartley guinea pig at 1 mg/kg, iv; assay type: ADME, organism-based, Cavia porcellus; set-up: dose 1 mg/kg, route intravenous; settings: plasma
Outline: (§2)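 Male Hartley guinea pigs (325–350 g) or male Sprague-Dawley rats (250–300 g) received a 1:1 deuterio/proto mixture. Oral dose was ~5 mg/kg total (2.5 mg/kg per isotopomer) in water; IV bolus via the jugular vein was ~2 mg/kg total (1 mg/kg per isotopomer) in saline. Carotid blood was drawn between 10 min and 6 h, and plasma was assayed by LC-MS/MS. AUC and t1/2 cover only the first to last measured time points.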

[8] = Half life in Hartley guinea pig at 1 mg/kg, iv; assay type: ADME, organism-based, Cavia porcellus; set-up: dose 1 mg/kg, route intravenous; settings: in vivo; outline: as §2
[9] = AUC in Sprague-Dawley rat at 1 mg/kg, iv; assay type: ADME, organism-based; set-up: dose 1 mg/kg, route intravenous; settings: plasma; outline: as §2
[10] = Half life in Sprague-Dawley rat at 1 mg/kg, iv; assay type: ADME, organism-based; set-up: dose 1 mg/kg, route intravenous; settings: in vivo; outline: as §2
[11] = AUC in Hartley guinea pig at 2.5 mg/kg, po; assay type: ADME, organism-based, Cavia porcellus; set-up: dose 2.5 mg/kg, route oral; settings: plasma; outline: as §2
[12] = Cmax in Hartley guinea pig at 2.5 mg/kg, po; assay type: ADME, organism-based, Cavia porcellus; set-up: dose 2.5 mg/kg, route oral; settings: in vivo; outline: as §2
[13] = Half life in Hartley guinea pig at 2.5 mg/kg, po; assay type: ADME, organism-based, Cavia porcellus; set-up: dose 2.5 mg/kg, route oral; settings: in vivo; outline: as §2
[14] = AUC in Sprague-Dawley rat at 2.5 mg/kg, po; assay type: ADME, organism-based; set-up: dose 2.5 mg/kg, route oral; settings: plasma; outline: as §2
[15] = Cmax in Sprague-Dawley rat at 2.5 mg/kg, po; assay type: ADME, organism-based; set-up: dose 2.5 mg/kg, route oral; settings: in vivo; outline: as §2
[16] = Half life in Sprague-Dawley rat at 2.5 mg/kg, po; assay type: ADME, organism-based; set-up: dose 2.5 mg/kg, route oral; settings: in vivo; outline: as §2

SMILES | AUC [1] | AUC [2] | AUC [3] | Cmax [4] | AUC [5] | Cmax [6] | Km (aldehyde oxidase) | AUC [7] | half-life [8] | AUC [9] | half-life [10] | AUC [11] | Cmax [12] | half-life [13] | AUC [14] | Cmax [15] | half-life [16]
[2H]c1nnc(N2CCC(OC(=O)NCC)CC2)c2cc(OC)c(OC)cc12 | 206 ng·h/mL | 1270 ng·h/mL | 96 ng·h/mL | 161 ng/mL | 3720 ng·h/mL | 1770 ng/mL |  |  |  |  |  |  |  |  |  |  | 
c1ccc2ncccc2c1 [QUINOLINE] |  |  |  |  |  |  | 212 µM |  |  |  |  |  |  |  |  |  | 
N=C(N)NC(=O)c1cnn(-c2cccc3ncccc23)c1C1CC1 [ZONIPORIDE] |  |  |  |  |  |  |  | 23.2 ng·h/mL | 30 min | 74.4 ng·h/mL | 24 min | 22.2 ng·h/mL | 26.5 ng/mL | 30 min | 19.7 ng·h/mL | 24.7 ng/mL | 18 min
CCNC(=O)OC1CCN(c2nncc3cc(OC)c(OC)cc23)CC1 [CARBAZERAN] | 35.6 ng·h/mL | 509 ng·h/mL | 4.25 ng·h/mL | 9.8 ng/mL | 1630 ng·h/mL | 1150 ng/mL |  |  |  |  |  |  |  |  |  |  | 
[2H]c1ccc2c(-n3ncc(C(=O)NC(=N)N)c3C3CC3)cccc2n1 |  |  |  |  |  |  |  | 40.7 ng·h/mL | 30 min | 77.4 ng·h/mL | 30 min | 25.7 ng·h/mL | 23.3 ng/mL | 30 min | 12.7 ng·h/mL | 18.4 ng/mL | 18 min
[2H]c1ccc2ccccc2n1 |  |  |  |  |  |  | 193 µM |  |  |  |  |  |  |  |  |  | 

Source: ChEMBL document CHEMBL3525996, “Deuterium isotope effects on drug pharmacokinetics. I. System-dependent effects of specific deuteration with aldehyde oxidase cleared drugs” (Drug Metab Dispos, 2012)
